Data as given in ChEMBL document CHEMBL1155999, “Discovery and biological profile of isoindolinone derivatives as novel metabotropic glutamate receptor 1 antagonists: a potential treatment for psychotic disorders” (Bioorg Med Chem Lett, 2009).
Each block holds one molecule with its values, some of them ahead of it. Calls of active or inactive are those of the source. No cut-off for these calls is given here.

Experiments:
[1] = biological target: T1, Metabotropic glutamate receptor 1 (Homo sapiens, UniProt Q13255); experiment: Antagonist activity at human mGluR1 receptor expressed in CHO cell membranes assessed as inhibition of L-glutamate-induced calcium mobilization by FLIPR; type: functional, cell-based
T1 sequence (Q13255 whole entry): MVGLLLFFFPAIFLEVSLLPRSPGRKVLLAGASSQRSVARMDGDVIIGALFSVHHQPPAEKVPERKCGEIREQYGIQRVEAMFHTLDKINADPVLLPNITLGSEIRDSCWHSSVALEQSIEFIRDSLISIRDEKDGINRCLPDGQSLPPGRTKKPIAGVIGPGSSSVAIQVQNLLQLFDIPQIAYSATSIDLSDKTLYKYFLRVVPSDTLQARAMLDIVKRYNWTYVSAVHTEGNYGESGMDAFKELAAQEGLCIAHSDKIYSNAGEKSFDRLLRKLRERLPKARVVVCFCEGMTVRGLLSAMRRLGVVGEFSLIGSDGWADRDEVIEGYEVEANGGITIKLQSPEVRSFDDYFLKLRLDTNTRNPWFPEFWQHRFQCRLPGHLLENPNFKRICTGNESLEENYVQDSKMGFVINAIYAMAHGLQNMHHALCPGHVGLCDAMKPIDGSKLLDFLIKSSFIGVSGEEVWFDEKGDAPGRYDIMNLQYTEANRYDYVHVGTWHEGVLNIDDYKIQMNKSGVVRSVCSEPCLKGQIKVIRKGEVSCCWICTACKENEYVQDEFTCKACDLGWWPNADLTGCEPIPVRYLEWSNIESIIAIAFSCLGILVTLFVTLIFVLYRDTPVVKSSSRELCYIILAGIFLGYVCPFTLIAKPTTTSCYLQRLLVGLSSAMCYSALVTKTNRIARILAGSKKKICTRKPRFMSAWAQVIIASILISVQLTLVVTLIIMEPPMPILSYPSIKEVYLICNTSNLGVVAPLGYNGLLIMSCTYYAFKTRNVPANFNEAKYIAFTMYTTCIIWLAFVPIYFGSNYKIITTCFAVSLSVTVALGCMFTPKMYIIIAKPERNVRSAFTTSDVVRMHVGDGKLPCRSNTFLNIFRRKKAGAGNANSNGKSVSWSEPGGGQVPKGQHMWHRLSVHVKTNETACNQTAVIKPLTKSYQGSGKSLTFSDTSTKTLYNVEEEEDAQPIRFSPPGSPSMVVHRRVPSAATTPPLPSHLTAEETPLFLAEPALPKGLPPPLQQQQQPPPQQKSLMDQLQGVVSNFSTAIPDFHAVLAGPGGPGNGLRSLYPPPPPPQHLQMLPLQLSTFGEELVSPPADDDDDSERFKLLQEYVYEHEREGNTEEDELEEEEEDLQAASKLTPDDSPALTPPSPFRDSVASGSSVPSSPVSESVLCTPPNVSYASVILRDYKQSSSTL
Summary of the method: (§1)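 Human mGluR1a stably expressed in CHO cells; antagonism read as inhibition of the intracellular Ca2+ rise on FLIPR. IC50 is the mean of at least three independent determinations, each run in duplicate, reported ± SEM.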

[2] = Plasma clearance in rat at 3 mg/kg, po and 1 mg/kg, iv; type: ADME, organism-based
Summary of the method: (§2)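 Rats dosed orally at 3 mg/kg and intravenously at 1 mg/kg. Oral bioavailability (F), half-life and total plasma clearance were derived from the plasma profiles.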

[3] = Half life in rat at 3 mg/kg, po and 1 mg/kg, iv; type: ADME, organism-based; details: in vivo; summary of the method: as §2
[4] = Octanol to water distribution coefficient, log D at pH 7.4; type: physicochemical
[5] = Oral bioavailability in rat at 3 mg/kg; type: ADME, organism-based; details: in vivo; summary of the method: as §2
[6] = biological target: Metabotropic glutamate receptor 5 (Homo sapiens, UniProt P41594); experiment: Antagonist activity at human mGluR5 receptor expressed in CHO cell membranes assessed as inhibition of L-glutamate-induced calcium mobilization by FLIPR; type: functional, cell-based
Chain of Metabotropic glutamate receptor 5 (P41594 whole entry): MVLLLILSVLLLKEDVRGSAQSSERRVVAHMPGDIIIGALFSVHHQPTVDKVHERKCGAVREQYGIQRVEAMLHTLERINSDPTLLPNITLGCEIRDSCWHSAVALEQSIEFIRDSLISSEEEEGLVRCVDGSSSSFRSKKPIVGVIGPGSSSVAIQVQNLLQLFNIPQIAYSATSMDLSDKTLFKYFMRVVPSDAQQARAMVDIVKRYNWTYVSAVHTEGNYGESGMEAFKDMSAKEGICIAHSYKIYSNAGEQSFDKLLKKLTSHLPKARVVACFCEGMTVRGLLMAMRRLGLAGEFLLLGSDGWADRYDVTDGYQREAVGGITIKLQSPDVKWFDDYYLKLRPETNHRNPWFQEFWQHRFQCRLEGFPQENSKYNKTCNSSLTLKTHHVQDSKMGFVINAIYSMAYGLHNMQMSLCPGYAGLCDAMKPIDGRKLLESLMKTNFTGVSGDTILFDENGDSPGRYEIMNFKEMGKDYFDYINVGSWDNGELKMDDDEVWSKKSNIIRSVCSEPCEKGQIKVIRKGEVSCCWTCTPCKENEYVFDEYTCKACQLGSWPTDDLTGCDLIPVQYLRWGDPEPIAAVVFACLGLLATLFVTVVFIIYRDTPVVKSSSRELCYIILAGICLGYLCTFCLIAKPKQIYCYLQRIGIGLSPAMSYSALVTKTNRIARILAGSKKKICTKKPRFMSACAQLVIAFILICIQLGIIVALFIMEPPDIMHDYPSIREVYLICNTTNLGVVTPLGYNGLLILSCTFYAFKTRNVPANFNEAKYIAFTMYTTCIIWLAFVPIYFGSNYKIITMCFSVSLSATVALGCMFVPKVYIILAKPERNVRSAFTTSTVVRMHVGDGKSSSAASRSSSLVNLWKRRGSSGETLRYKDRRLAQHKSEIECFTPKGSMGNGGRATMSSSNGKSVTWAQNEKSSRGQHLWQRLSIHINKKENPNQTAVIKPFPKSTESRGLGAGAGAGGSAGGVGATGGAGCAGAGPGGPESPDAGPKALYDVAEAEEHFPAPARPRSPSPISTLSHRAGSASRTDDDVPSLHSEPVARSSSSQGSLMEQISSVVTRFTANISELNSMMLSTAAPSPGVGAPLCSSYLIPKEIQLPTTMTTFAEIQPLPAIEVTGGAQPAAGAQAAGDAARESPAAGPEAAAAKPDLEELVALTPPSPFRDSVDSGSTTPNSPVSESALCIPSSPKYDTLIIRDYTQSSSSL

[7] = biological target: Metabotropic glutamate receptor 1 (Rattus norvegicus, UniProt P23385); experiment: Antagonist activity at rat mGluR1 receptor expressed in CHO cell membranes assessed as inhibition of L-glutamate-induced calcium mobilization by FLIPR; type: functional, cell-based
Chain of Metabotropic glutamate receptor 1 (Rattus norvegicus, UniProt P23385) (P23385 whole entry): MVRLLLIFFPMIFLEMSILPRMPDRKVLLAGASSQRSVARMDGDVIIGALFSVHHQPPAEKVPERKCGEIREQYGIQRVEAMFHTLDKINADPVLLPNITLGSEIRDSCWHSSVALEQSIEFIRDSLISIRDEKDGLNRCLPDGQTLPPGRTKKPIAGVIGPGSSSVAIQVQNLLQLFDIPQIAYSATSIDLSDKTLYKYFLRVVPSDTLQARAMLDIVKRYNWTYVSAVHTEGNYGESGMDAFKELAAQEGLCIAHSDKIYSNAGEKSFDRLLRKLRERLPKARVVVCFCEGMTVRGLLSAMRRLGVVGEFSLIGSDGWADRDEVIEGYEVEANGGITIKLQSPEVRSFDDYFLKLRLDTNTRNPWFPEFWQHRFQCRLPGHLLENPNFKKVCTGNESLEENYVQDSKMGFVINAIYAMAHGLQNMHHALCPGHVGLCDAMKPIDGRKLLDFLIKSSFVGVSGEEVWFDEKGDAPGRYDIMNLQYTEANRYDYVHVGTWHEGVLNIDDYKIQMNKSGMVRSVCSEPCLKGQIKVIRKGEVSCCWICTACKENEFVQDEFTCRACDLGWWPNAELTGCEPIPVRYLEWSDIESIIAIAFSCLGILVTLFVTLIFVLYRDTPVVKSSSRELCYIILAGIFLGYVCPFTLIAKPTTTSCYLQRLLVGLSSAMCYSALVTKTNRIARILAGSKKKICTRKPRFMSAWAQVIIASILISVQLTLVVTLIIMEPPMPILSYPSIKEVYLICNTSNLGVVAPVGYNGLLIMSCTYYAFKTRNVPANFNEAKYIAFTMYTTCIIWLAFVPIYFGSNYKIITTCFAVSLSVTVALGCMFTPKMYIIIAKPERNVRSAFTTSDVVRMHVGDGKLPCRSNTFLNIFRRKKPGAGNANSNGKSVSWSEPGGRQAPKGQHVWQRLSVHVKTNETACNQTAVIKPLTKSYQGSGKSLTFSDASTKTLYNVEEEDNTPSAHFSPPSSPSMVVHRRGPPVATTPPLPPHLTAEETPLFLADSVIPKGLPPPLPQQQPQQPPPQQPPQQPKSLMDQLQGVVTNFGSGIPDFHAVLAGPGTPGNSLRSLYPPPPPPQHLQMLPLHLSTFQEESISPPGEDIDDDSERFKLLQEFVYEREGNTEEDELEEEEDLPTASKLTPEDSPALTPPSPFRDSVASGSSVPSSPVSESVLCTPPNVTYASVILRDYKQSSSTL

[8] = biological target: Metabotropic glutamate receptor 2 (Homo sapiens, UniProt Q14416); experiment: Antagonist activity at human mGluR2 receptor expressed in CHO cell membranes assessed as inhibition of L-glutamate-induced calcium mobilization by FLIPR; type: functional, cell-based
Chain of Metabotropic glutamate receptor 2 (Q14416 whole entry): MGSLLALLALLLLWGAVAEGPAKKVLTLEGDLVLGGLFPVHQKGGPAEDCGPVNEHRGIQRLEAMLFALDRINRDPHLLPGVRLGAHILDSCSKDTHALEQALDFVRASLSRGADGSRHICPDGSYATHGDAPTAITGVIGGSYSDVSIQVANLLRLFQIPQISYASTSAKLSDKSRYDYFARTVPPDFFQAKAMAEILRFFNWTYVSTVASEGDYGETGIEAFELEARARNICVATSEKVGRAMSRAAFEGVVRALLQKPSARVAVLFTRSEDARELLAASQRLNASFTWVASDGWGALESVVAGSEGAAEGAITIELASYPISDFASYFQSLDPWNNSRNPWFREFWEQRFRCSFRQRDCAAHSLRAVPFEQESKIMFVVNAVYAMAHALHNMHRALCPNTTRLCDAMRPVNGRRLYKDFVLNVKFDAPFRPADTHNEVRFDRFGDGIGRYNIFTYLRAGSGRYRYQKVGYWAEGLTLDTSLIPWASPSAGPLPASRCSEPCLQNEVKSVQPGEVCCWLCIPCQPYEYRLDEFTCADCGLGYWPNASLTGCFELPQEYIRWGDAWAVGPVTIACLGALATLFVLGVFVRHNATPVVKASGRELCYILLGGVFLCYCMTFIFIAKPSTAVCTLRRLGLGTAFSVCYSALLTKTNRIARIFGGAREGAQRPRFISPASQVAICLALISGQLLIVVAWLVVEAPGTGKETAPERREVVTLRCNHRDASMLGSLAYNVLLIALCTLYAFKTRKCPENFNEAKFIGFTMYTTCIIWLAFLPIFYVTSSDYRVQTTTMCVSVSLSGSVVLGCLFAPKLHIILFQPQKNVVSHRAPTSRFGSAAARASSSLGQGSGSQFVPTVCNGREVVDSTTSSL

[9] = biological target: T1, Metabotropic glutamate receptor 1; experiment: Antagonist activity at human mGluR1 receptor quisqualic acid binding site expressed in CHO cell membranes assessed as inhibition of L-glutamate-induced calcium mobilization by FLIPR; type: functional; summary of the method: as §1
[10] = Plasma clearance in rat at 1 mg/kg, po and 0.3 mg/kg, iv; type: ADME, organism-based
Summary of the method: (§3)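 Rats dosed orally at 1 mg/kg and intravenously at 0.3 mg/kg. Oral bioavailability, half-life and total plasma clearance were derived from the plasma profiles.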

Brain = experiment: Drug uptake in mouse brain at 1 mg/kg, po after 30 mins; details: in vivo, 0.5 h
[11] = biological target: Metabotropic glutamate receptor 8 (Homo sapiens, UniProt O00222); experiment: Antagonist activity at human mGluR8 receptor expressed in CHO cell membranes assessed as inhibition of L-glutamate-induced calcium mobilization by FLIPR; type: functional, cell-based
Rattus norvegicus [12] = experiment: Antipsychotic-like effect in rat assessed as inhibition of MAP-induced prepulse inhibition at 1 mg/kg, po; type: functional, organism-based; parameters: dose 1 mg/kg
Summary of the method: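 Rat prepulse inhibition model of methamphetamine-induced disruption. Test article given orally at 1 mg/kg.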

[13] = Half life in rat at 1 mg/kg, po and 0.3 mg/kg, iv; type: ADME, organism-based; details: in vivo; summary of the method: as §3
Rattus norvegicus [14] = experiment: Induction of catalepsy in rat at 30 mg/kg, po
[15] = Oral bioavailability in rat at 1 mg/kg; type: ADME, organism-based; details: in vivo; summary of the method: as §3
Mus musculus = experiment: Plasma concentration in mouse at 1 mg/kg, po after 30 mins

Compound: CCN1Cc2cc(-c3nnn(-c4cccnc4F)c3C)ccc2C1=O
IC50 [1]: 3.3 nM
clearance [2]: 19 mL/min/kg
half-life [3]: 18 min
logD [4]: 1.8
bioavailability [5]: 62%
IC50 [6]: 1100 nM

Compound: Cc1c(-c2ccc3c(c2)CN(C(C)C)C3=O)nnn1-c1ccc(F)cc1F
IC50 [7]: 3.6 nM
IC50 [8]: > 10000 nM
IC50 [9]: > 10000 nM
clearance [10]: 20 mL/min/kg
Drug uptake (Brain): 0.45 nmol/g
IC50 [11]: > 10000 nM
Activity (Rattus norvegicus [12]): Active
half-life [13]: 42 min
Activity (Rattus norvegicus [14]): inactive
bioavailability [15]: 46%
concentration at 0.5 h (Mus musculus): 170 nM

Compound: Cc1c(-c2ccc(C(=O)C3CC3)cc2)nnn1-c1cccnc1
IC50 [1]: 22 nM

Compound: Cc1c(-c2ccc3ncccc3c2)nnn1-c1cccnc1
IC50 [1]: 4.9 nM

Compound: Cc1c(-c2ccc3c(c2)CN(C2CC2)C3=O)nnn1-c1cccnc1F
IC50 [1]: 3.5 nM
clearance [2]: 8.1 mL/min/kg
half-life [3]: 36 min
logD [4]: 1.9
bioavailability [5]: 100%
IC50 [6]: 5400 nM

Compound: Cc1c(-c2ccc3c(c2)CCC3=O)nnn1-c1cccnc1
IC50 [1]: 69 nM

Compound: CCC(=O)c1ccc(-c2nnn(-c3cccnc3)c2C)cc1
IC50 [1]: 170 nM

Compound: Cc1c(C2=CCN(C(=O)N(C)C(C)C)CC2)nnn1-c1cccnc1F
half-life [3]: 12 min
IC50 [6]: > 10000 nM

Compound: Cc1c(-c2ccc3c(c2)CN(C(C)C)C3=O)nnn1-c1cccnc1F
IC50 [1]: 5.5 nM
clearance [2]: 5.9 mL/min/kg
half-life [3]: 132 min
logD [4]: 2.2
bioavailability [5]: 96%
IC50 [6]: 2300 nM

Compound: Cc1nc2cc(-c3nnn(-c4cccnc4)c3C)ccc2s1
IC50 [1]: 1500 nM

Compound: Cc1c(-c2cccc(C(=O)OC(C)C)c2)nnn1-c1cccnc1
IC50 [1]: 2400 nM

Compound: Cc1c(-c2ccc3ccccc3c2)nnn1-c1cccnc1
IC50 [1]: 300 nM

The remaining molecules from weak to strong by IC50 [1], led by results:

IC50 [1]: 3900 nM
Compound: Cc1c(-c2ccc(C(=O)c3ccccc3)cc2)nnn1-c1cccnc1

IC50 [1]: 1800 nM
Compound: Cc1c(-c2ccc(C(=O)N3CCCC3)cc2)nnn1-c1cccnc1

IC50 [1]: 880 nM
Compound: Cc1c(-c2ccc(C(=O)N(C)C(C)C)cc2)nnn1-c1cccnc1

IC50 [1]: 470 nM
Compound: CC(=O)c1ccc(-c2nnn(-c3cccnc3)c2C)cc1

IC50 [1]: 250 nM
Compound: Cc1c(-c2ccc3[nH]ccc3c2)nnn1-c1cccnc1

IC50 [1]: 210 nM
Compound: Cc1c(-c2ccc(C(=O)NC(C)C)cc2)nnn1-c1cccnc1

IC50 [1]: 33 nM
Compound: Cc1c(-c2ccc(C(=O)OC(C)C)cc2)nnn1-c1cccnc1

IC50 [1]: 11 nM
Compound: Cc1c(-c2ccc3c(c2)CC(C)(C)C3=O)nnn1-c1cccnc1

IC50 [1]: 3.6 nM
clearance [2]: 5.5 mL/min/kg
half-life [3]: 60 min
logD [4]: 2.3
bioavailability [5]: 100%
IC50 [6]: 2800 nM
Compound: CCCN1Cc2cc(-c3nnn(-c4cccnc4F)c3C)ccc2C1=O

IC50 [1]: 2.6 nM
Compound: Cc1c(-c2ccc3c(c2)CC(C2CC2)C3=O)nnn1-c1cccnc1 (stereo not drawn)
